Source: PubChem BioAssay (Broad Institute)
Hits are enriched below; roughly 3.1% of the tested compounds scored in any of these assays.
Ecoli rRNA inh – inhibitors of bacterial rRNA selective over humanized ribosomes | E. coli WT GFP vs humanized-ribosome RFP mutants, fluorescence, 24 h; stronger effect = lower value; DMSO median 0, no signal -100 | GFP signal change (wild-type ribosome), % (concentration not given with the values) | 1.6% of 350,000 active;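 active means significant combined selectivity score with lowered wild-type GFP, culture density cut under 30%, mutant RFP and density less affected; inactive means any of these conditions unmet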
miR-122 sensor – blocks miR-122 activity in Huh7 sensor cells; Huh7 miR-122 Renilla luciferase sensor, 48 h; neutral wells = 0, positive control = 100; activation (reporter increase), % at 12.5 µM; 0.3% of 340,000 active; AID 602342;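 active means mean replicate activation score at least 90 and every replicate individually at or above 90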;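 further: higher luciferase means less miR-122 activity so hits act as miR-122 inhibitors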
Cneo AK release – Cryptococcus neoformans lysis via adenylate kinase release; C. neoformans lysis, adenylate kinase release luminescence, 4 h; normalised: neutral wells 0, clomiphene wells 100; lysis activity, % at 15 µM; 0.2% of 360,000 active;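 active means mean lysis activity across replicates of at least 80%, whatever share of replicates individually reach that level; inactive means mean lysis activity below 80%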
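read-out = cell lysis signal | test system = log-phase Cryptococcus neoformans yeast cells | input = cells at 5 × 10^6 per mL | medium = fresh YPD growth medium | signal = luminescent adenylate kinase detection reagent | timing = 4 h at 37 °C static, read 1 h later | dosing = single dose | controls = Clomiphene as positive lysis control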
E-selectin induc – induces E-selectin expression in human endothelial cells. P16581. HUVEC E-selectin immunofluorescence imaging; normalized: neutral wells 0, TNF-alpha wells 100. activation, % at 7.58 µM. 0.37% of 260,000 active;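 active means mean E-selectin-positive cell signal at least 10% of the positive control, reached in at least 60% of replicates, without over 20% cell loss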
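Read-out basis: % PE-positive cells; Test system: HUVEC primary endothelial cells; Technique: immunofluorescence imaging; Dosing: single-point compound dose.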
DENV2 CPE rescue – inhibitors of DENV2 cytopathic effect; DENV2-infected cells, cytopathic effect rescue, plate reader; 1.7% of 350,000 active; CPE inhibition, % at 9.99 µM; in the data active means CPE inhibition above about 20%, passing the limit was not always enough; tested in BHK-21 cells;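 further: 0% = median of neutral control wells and 100% = median of positive control wells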
* = called active by the depositor; ? = inconclusive; . = no result shown; [ ] = another dose, or the depositor's remark.

SMILES	Ecoli rRNA inh	miR-122 sensor	Cneo AK release	E-selectin induc	DENV2 CPE rescue
CCCNC(=O)C[C@@H]1CC[C@@H]2[C@H](COC[C@H](O)CN2S(=O)(=O)c2ccc(Oc3ccccc3)cc2)O1	0.2	5.0[16.7 µM]	7.8	-0.1	-7.0
C[C@H]1CCCCO[C@H](CN(C)C(=O)Nc2ccccc2)[C@@H](C)CN([C@@H](C)CO)C(=O)c2cc(NC(=O)Nc3ccc(F)cc3)ccc2O1	-1.1	-3.2[16.7 µM]	-2.2	-0.1	-1.4
COc1ccccc1NS(=O)(=O)c1cccc(-n2c(O)c(C=Nc3ccccc3C(=O)O)c3ccccc3c2=O)c1	-24.6*	-0.8	-0.6	.	-0.5
CO[C@H]1CC[C@@H]2CCOc3c(C#N)cccc3C(=O)N(C)C[C@@H](OC)[C@@H](C)C(=O)N(C)C[C@H]1O2	-5.8	.	2.1	0.1	3.5
COc1ccc2c3c(n(C)c2c1)[C@H](CO)N(C(=O)C1CCCC1)CC31CN(C(=O)Nc2cccc(F)c2)C1	2.9	.	.	0.4	-10.4
O=C(/C=C/c1ccc(Cl)cc1)NC1CCS(=O)(=O)C1 (stereo not drawn)	4.7	.	.	.	.
O=C(NCC1CCCCC1)[C@@H]1[C@@H](CO)[C@@H]2Cn3c(cccc3=O)[C@H]1N2CCc1ccccc1	-10.1	.	-0.9	-0.3	110.0*
O=S(=O)(c1ccc(F)cc1)N1CCc2ccccc21	2.4	-1.4	-0.9	.	7.5
CC1CCN(C(=O)COC(=O)c2cc3ccccc3oc2=O)CC1	15.8	6.3	8.2	-0.2	54.1*
CCOC(=O)c1c(NC(=O)c2nn(CC)cc2Br)c(C#N)nn1-c1ccccc1	.	2.9	5.7	.	.
CN1C(=O)C(CC(=O)NCCc2ccccc2)N(NC(=O)c2cccc(F)c2)C1=S (stereo not drawn)	-16.2*	-2.9	0.6	?	?
C=CCn1c(COc2cccc(C)c2)nnc1SCn1nnc2ccccc2c1=O	-42.6*	3.8	5.4	.	.
COc1ccc(S(=O)(=O)Nc2ccc3c(c2)CC(=O)N([C@H](C)CO)C[C@@H](C)[C@@H](CN(C)Cc2ccc(C(F)(F)F)cc2)O3)cc1	0.0	-14.5[16.7 µM]	0.7	-0.2	23.2*
Cc1noc(C)c1S(=O)(=O)Nc1ccc2c(c1)CC(=O)N([C@H](C)CO)C[C@@H](C)[C@H](CN(C)Cc1ccc(C(=O)Nc3ccccc3N)cc1)O2	-4.7	.	.	.	13.2
N#Cc1c(-c2ccco2)ccn(Cc2cccc(F)c2)c1=O	-16.9*	-4.4	0.7	2.8	1.8
CC1=C(C(=O)N(C)C)CC(CC(=O)NC2CCCCC2)C(=O)N1Cc1ccc(C(C)(C)C)cc1 (stereo not drawn)	.	7.9	0.6	.	42.9*
O=C(NCCc1c[nH]c2ccccc12)c1ccc2[nH]c(=O)c(=O)[nH]c2c1	4.8	1.5	-1.2	.	3.8
O=C(/C=C/c1ccc([N+](=O)[O-])cc1)NC1CC2CCC1C2 (stereo not drawn)	-28.4*	.	.	.	-3.8
C/C(=C\c1ccco1)C1C(C#N)=C(N)Oc2n[nH]c(-c3ccc(C)cc3)c21 (stereo not drawn)	-27.5*	-4.0	0.4	.	-2.9
CCCC(=O)Nc1ccc2c(c1)C(=O)N(C)C[C@H](OC)[C@H](C)CN(Cc1ccccn1)[C@@H](C)CO2	0.7	.	1.0	-0.4	-2.3
C[C@@H]1CN([C@H](C)CO)C(=O)c2cc(NC(=O)Nc3ccc4c(c3)OCO4)ccc2O[C@H]1CN(C)S(=O)(=O)c1ccc(F)cc1	-0.2	2.3[16.7 µM]	6.3	51.2*	8.0
Cc1ccc(S(=O)(=O)Nc2ccc3c(c2)C(=O)N([C@@H](C)CO)C[C@H](C)[C@@H](CN(C)C(=O)Nc2ccc(F)cc2)OCCCC[C@@H](C)O3)cc1	2.6	25.4[16.7 µM]	-2.2	1.1	8.8
CCN1CCN(C2=C(NS(=O)(=O)c3ccc(C)cc3)C(=O)c3ccccc3C2=O)CC1	-18.5*	4.8	-0.5	.	1.6
CCn1c(=O)c([N+](=O)[O-])c(N2CCN(Cc3ccc4c(c3)OCO4)CC2)c2ccccc21	-23.9*	.	.	3.6	2.4
Cc1cccc2sc(NNC(=O)C3COc4ccccc4O3)nc12 (stereo not drawn)	-59.2	0.6	0.0	-0.1	4.0
C[C@H]1CN([C@@H](C)CO)S(=O)(=O)c2ccc(-c3ccncc3)cc2O[C@H]1CN(C)Cc1ccncc1	-0.7	-2.7[16.7 µM]	.	-0.1	.
CCNC(=O)C[C@H]1CC[C@H]2[C@@H](COc3ccc(NC(=O)Nc4ccc(Cl)cc4)cc3C(=O)N2C)O1	.	0.6[16.7 µM]	-1.2	0.4	1.6
CCCCCCC(=O)O	4.6	-1.3	0.0	.	58.1*
Cc1cccc(S(=O)(=O)N2CCCCN3[C@H](CO)[C@@H](c4ccc(C#CC(C)C)cc4)[C@@H]3C2)c1	3.6	1.4[16.7 µM]	-0.7	-0.9	-17.7
